ChEMBL document CHEMBL5647683 (Oncogene, 2008)
Calls of active or inactive are those of the source. The calls are words filed in the database; no cut-off is given here.

Assays:
NCI-N87 = test: Antitumor activity against human NCI-N87 cells xenografted athymic NMRI-nu/nu female mouse as reduction in tumor volume at 20 mg/kg, po administered daily for 25 days relative to control; assay type: functional; conditions: time 25 day
Summary of the method: (§1)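 Female athymic NMRI-nu/nu mice (5–6 weeks, 21–31 g) given 1–5×10⁶ cells into the right flank; MDA-MB-453 tumors started from fresh 2×2×2 mm fragments. At 40–130 mm³, tumors were randomized to weight-based daily oral gavage (10 ml/kg; 1.8% HP-β-CD, 5% acetic acid (10%), 0.5% Natrosol) or vehicle. Caliper measurement 3×/week, volume π/6×L×W². Expressed as cumulative treated/control volume ratio; one-way ANOVA with Dunnett's test.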

Mus musculus [1] = test: In vivo inhibition of HER2 phosphorylation in EGFR L858R/T790M mutant driven lung cancer mouse model at 20 mg/kg, po measured after 48 hrs by immunohistochemical staining; assay type: functional, organism-based
Summary of the method: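 Doxycycline-maintained L858R/T790M EGFR bitransgenic mice, three per group, received 20 mg/kg by gavage, alone or with 2 mg/kg intraperitoneal rapamycin, three times at 24 h intervals. Mice were killed 1 h after the last dose, about 48 h from the start. Lung sections immunostained for phosphorylated receptors; littermates served as controls.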

Homo sapiens = organism: Homo sapiens; test: Inhibition of AMPK (unknown origin) assessed as remaining activity relative to control; values are per cent of control
Mus musculus [2] = test: Antitumor activity against EGFR L858R/T790M mutant driven lung cancer mouse model assessed as histological change in foci of localized inflammatory cells at 20 mg/kg, po administered daily for 2 weeks in the presence of rapamycin by IHC staining based analysis; assay type: functional, organism-based
[3] = AUC(0-24hrs) in human HT-29 cells xenografted athymic NMRI-nu/nu female mouse at 20 mg/kg, po administered daily for 25 days by LC-MS-MS method; assay type: ADME, organism-based; conditions: in vivo, time 25 day
[4] = target: Serine/threonine-protein kinase Nek6 (Homo sapiens) (UniProt Q9HC98); test: Inhibition of NEK6 (unknown origin) assessed as remaining activity relative to control; values are per cent of control
NIH3T3 [5] = test: Inhibition of colony formation in EGFR exon 20 insertion mutant D770-771insNPG expressing mouse NIH3T3 cells assessed as number of colonies at 1 to 10000 nM incubated for 2 week by soft agar assay; assay type: functional, cell-based; conditions: dose 1-10000 nM, time 2.0 weeks
Summary of the method: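 NIH-3T3 cells expressing wild-type or mutant EGFR suspended in top agar (DMEM, 10% calf serum, 0.4% agar) over 0.5% agar bottom layer; drug added to top layer; wild-type cells supplemented with 100 ng/ml EGF. Triplicate plating, 2-week incubation; colonies counted from 10 fields photographed at ×4; values normalized to untreated.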

HT-29 = test: Antitumor activity against human HT-29 cells xenografted athymic NMRI-nu/nu female mouse as reduction in tumor volume at 20 mg/kg, po administered daily for 25 days relative to control; assay type: functional; conditions: time 25 day
A-431 = test: Antitumor activity against human A-431 cells xenografted athymic NMRI-nu/nu female mouse as reduction in EGFR phosphorylation at 20 mg/kg, po administered daily for 25 days by immunohistochemical staining; assay type: functional, organism-based; conditions: time 25.0 day
Summary of the method: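 A431 flank xenografts in female NMRI-nu/nu mice dosed daily by oral gavage in HP-β-CD/acetic acid/Natrosol vehicle. Tumors collected 6 h after the last dose. Sections immunostained for phospho-EGFR and phospho-AKT.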

[6] = Cmax in human FaDu cells xenografted athymic NMRI-nu/nu female mouse at 20 mg/kg, po administered daily for 25 days by LC-MS-MS method; assay type: ADME, organism-based; conditions: in vivo, time 25 day
[7] = target: Ribosomal protein S6 kinase alpha-5 (Homo sapiens) (UniProt O75582); test: Inhibition of MSK1 (unknown origin) assessed as remaining activity relative to control; values are per cent of control
[8] = target: Protein kinase C alpha type (Homo sapiens) (UniProt P17252); test: Inhibition of PKCalpha (unknown origin) assessed as remaining activity relative to control; values are per cent of control
Mus musculus [9] = test: Antitumor activity against EGFR L858R/T790M mutant driven lung cancer mouse model assessed as […] at 20 mg/kg, po administered daily for 1 week in the presence of rapamycin by MRI analysis; assay type: functional, organism-based; conditions: time 1.0 weeks
Summary of the method: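 Bitransgenic L858R/T790M EGFR lung tumor mice on continuous doxycycline received oral gavage at 20 mg/kg/day (0.5% methylcellulose–0.4% Tween 80) plus intraperitoneal rapamycin at 2 mg/kg/day (ethanol stock diluted in 5% PEG400/5% Tween 80) for 1 week. Six mice; MRI before and after treatment; regression as mean ± s.d., Student's t-test.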

NIH3T3 [10] = test: Inhibition of human EGFR mutant R108K phosphorylation at Y1173 residue expressed in mouse NIH3T3 cells at 1 to 10000 nM incubated for 2 hrs by immunoblot analysis; assay type: cell-based; conditions: dose 1-10000 nM
SK-OV-3 = test: Antitumor activity against human SK-OV-3 cells xenografted athymic NMRI-nu/nu female mouse as reduction in tumor volume at 20 mg/kg, po administered daily for 25 days relative to control; assay type: functional; conditions: time 25 day; summary of the method: as §1
[11] = target: Dual specificity mitogen-activated protein kinase kinase 1 (Homo sapiens) (UniProt Q02750); test: Inhibition of MKK1 (unknown origin) assessed as remaining activity relative to control; values are per cent of control
MDA-MB-453 = test: Antitumor activity against human MDA-MB-453 cells xenografted athymic NMRI-nu/nu female mouse as reduction in tumor volume at 20 mg/kg, po administered daily for 25 days relative to control; assay type: functional; conditions: time 25 day; summary of the method: as §1

Ribosomal protein S6 kinase alpha-5 (Homo sapiens), sequence (O75582 whole entry, looked up): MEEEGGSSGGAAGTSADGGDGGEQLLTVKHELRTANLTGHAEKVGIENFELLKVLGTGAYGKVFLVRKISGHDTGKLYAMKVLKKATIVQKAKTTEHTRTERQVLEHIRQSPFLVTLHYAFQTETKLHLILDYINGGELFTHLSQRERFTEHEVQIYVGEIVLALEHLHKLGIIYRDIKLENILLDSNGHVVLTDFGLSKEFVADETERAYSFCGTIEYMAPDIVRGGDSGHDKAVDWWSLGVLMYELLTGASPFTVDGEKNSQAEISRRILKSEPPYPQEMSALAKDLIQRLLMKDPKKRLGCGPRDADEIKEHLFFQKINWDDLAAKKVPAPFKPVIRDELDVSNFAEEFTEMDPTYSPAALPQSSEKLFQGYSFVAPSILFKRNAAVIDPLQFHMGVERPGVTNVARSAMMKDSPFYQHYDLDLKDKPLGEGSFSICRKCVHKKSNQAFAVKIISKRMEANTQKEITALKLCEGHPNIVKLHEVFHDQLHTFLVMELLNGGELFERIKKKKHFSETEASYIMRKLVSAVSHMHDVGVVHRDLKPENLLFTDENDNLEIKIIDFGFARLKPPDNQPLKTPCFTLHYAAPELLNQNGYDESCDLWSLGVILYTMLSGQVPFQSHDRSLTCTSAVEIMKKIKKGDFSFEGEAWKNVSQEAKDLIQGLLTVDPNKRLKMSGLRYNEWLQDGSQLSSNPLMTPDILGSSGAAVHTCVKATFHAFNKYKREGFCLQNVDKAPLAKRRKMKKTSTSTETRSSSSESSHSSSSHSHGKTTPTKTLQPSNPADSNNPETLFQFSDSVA
Dual specificity mitogen-activated protein kinase kinase 1 (Homo sapiens), sequence (Q02750 whole entry): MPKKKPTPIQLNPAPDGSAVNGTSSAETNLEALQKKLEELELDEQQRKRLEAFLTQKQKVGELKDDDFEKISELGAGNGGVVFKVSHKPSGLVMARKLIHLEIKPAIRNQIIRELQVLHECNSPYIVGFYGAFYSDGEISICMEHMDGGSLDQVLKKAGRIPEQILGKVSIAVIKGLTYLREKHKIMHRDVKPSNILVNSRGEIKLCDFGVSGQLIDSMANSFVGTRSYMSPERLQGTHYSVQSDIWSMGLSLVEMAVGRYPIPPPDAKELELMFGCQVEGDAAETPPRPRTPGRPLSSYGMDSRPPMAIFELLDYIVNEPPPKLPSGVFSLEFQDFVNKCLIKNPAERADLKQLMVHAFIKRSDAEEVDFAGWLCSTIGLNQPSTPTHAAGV
Serine/threonine-protein kinase Nek6 (Homo sapiens), sequence (Q9HC98 whole entry): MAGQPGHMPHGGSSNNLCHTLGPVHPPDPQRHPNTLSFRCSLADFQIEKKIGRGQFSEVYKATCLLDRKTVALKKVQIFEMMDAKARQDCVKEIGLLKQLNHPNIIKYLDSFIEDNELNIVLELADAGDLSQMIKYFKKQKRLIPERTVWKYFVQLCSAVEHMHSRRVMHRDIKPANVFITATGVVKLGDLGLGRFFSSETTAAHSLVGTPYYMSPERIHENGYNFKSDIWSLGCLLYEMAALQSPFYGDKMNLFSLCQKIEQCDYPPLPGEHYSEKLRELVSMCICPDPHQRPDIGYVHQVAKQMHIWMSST

residual activity (Homo sapiens): 75%
AUC at 600 h [3]: 5.06 µM·h
residual activity [4]: 95%
Cmax [6]: 0.309 µM
residual activity [7]: 91%
residual activity [8]: 84%
residual activity [11]: 86%
SMILES: CN(C)C/C=C/C(=O)Nc1cc2c(Nc3ccc(F)c(Cl)c3)ncnc2cc1O[C@H]1CCOC1 [AFATINIB]
T/C (NCI-N87): 4%
Activity (Mus musculus [1]): Active
Activity (Mus musculus [2]): Active
inhibition (NIH3T3 [5]): Active
T/C (HT-29): 38%
Activity (A-431): Active
Activity (Mus musculus [9]): Active
inhibition (NIH3T3 [10]): Active
T/C (SK-OV-3): 3%
T/C (MDA-MB-453): 3%
